Key:
Format in all cases: functional
NCI-H460 = test: Cytotoxicity against human NCI-H460 cells assessed as cell growth at 0.001 uM after 48 hrs by sulforhodamine B assay; settings: NCI-H460, 48 h, read-out: Activity
OVCAR-3 [1] = test: Cytotoxicity against human OVCAR-3 cells assessed as cell growth at 100 nM after 48 hrs by sulforhodamine B assay; settings: OVCAR-3, 48 h, read-out: Activity
BT-549 = test: Cytotoxicity against human BT549 cells assessed as cell growth at 0.01 uM after 48 hrs by sulforhodamine B assay; settings: BT-549, 48 h, read-out: Activity
Procedure, shortened: (§1)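 NCI-60 five-dose screen. Cells were grown in RPMI 1640 with 5% FBS and 2 mM L-glutamine, plated at 5000–40,000 cells/well and preincubated for 24 h. Time-zero plates were TCA-fixed. DMSO-solubilized drug was added at five concentrations (10-fold or ½-log serial dilutions) for 48 h at 37 °C, 5% CO2. Cells were TCA-fixed, stained with 0.4% SRB and read at 515 nm. Percent growth used time-zero, control and test absorbances.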

HT-29 [2] = test: Cytotoxicity against human HT-29 cells assessed as cell growth at 10 uM after 48 hrs by sulforhodamine B assay; settings: HT-29, 48 h, read-out: Activity
OVCAR-5 = test: Cytotoxicity against human OVCAR5 cells assessed as cell growth at 10 uM; settings: read-out: Activity
Procedure, shortened: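 NCI-60 screen: cells grown in RPMI 1640 with 5% FBS and 2 mM L-glutamine, plated at 5000–40,000 cells/well according to doubling time, and preincubated 24 h at 37 °C, 5% CO2. The single 10 µM dose (DMSO stock) was added, then incubated 48 h. Cells were TCA-fixed and stained with 0.4% SRB, read at 515 nm, and growth % calculated against time-zero and control plates.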

SF-539 = test: Cytotoxicity against human SF539 cells assessed as cell growth at 0.001 uM after 48 hrs by sulforhodamine B assay; settings: SF-539, 48 h, read-out: Activity
786-0 = test: Cytotoxicity against human 786-0 cells assessed as cell growth at 0.001 uM after 48 hrs by sulforhodamine B assay; settings: 786-0, 48 h, read-out: Activity; procedure, shortened: as §1
SK-OV-3 = test: Cytotoxicity against human SKOV3 cells assessed as cell growth at 1 uM after 48 hrs by sulforhodamine B assay; settings: SK-OV-3, 48 h, read-out: Activity
CCRF-CEM = test: Cytotoxicity against human CCRF-CEM cells assessed as cell growth at 0.001 uM after 48 hrs by sulforhodamine B assay; settings: read-out: Activity; procedure, shortened: as §1
OVCAR-8 = test: Growth inhibition of human OVCAR8 cells after 48 hrs by sulforhodamine B assay; settings: OVCAR-8, 48 h; for CC50: read-out: LC50 (the source's name)
Procedure, shortened: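 NCI 60-cell screen, five-dose mode. Cells grown in RPMI 1640 with 5% FBS and 2 mM L-glutamine and plated at 5000-40,000 cells/well according to doubling time. After 24 h preincubation, a Tz plate was TCA-fixed. Five concentrations (10-fold or 1/2 log dilutions) were applied for 48 h at 37 °C. SRB staining read at 515 nm. IC50 taken from [(Ti-Tz)/(C-Tz)]×100 = 50.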

[3] = Cytotoxicity against human Hs 578T cells assessed as cell growth at 1 uM after 48 hrs by sulforhodamine B assay; settings: read-out: Activity
DU-145 = test: Growth inhibition of human DU145 cells after 48 hrs by sulforhodamine B assay; settings: DU-145, 48 h
Procedure, shortened: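 NCI five-dose SRB assay in RPMI 1640 with 5% FBS and 2 mM L-glutamine. Cells were preincubated 24 h, then exposed 48 h at 37 °C to five concentrations (10-fold or half-log serial dilutions from DMSO stocks). TCA fixation, SRB staining, and absorbance at 515 nm followed. IC50 was taken where [(Ti−Tz)/(C−Tz)]×100 = 50, with Tz as time-zero cell density.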

SK-MEL-28 = test: Cytotoxicity against human SK-MEL-28 cells assessed as cell growth at 0.01 uM after 48 hrs by sulforhodamine B assay; settings: SK-MEL-28, 48 h, read-out: Activity
NCI-H23 [4] = test: Cytotoxicity against human NCI-H23 cells assessed as cell growth at 0.01 uM after 48 hrs by sulforhodamine B assay; settings: NCI-H23, 48 h, read-out: Activity
M14 = test: Cytotoxicity against human M14 cells assessed as cell growth at 0.01 uM after 48 hrs by sulforhodamine B assay; settings: M14, 48 h, read-out: Activity
MDA-MB-468 = test: Cytotoxicity against human MDA-MB-468 cells assessed as cell growth at 100 nM after 48 hrs by sulforhodamine B assay; settings: MDA-MB-468, 48 h, read-out: Activity
HT-29 [5] = test: Cytotoxicity against human HT-29 cells assessed as cell growth at 0.001 uM after 48 hrs by sulforhodamine B assay; settings: HT-29, 48 h, read-out: Activity
U-251 = test: Cytotoxicity against human U251 cells assessed as cell growth at 1 uM after 48 hrs by sulforhodamine B assay; settings: U-251, 48 h, read-out: Activity
SW-620 = test: Cytotoxicity against human SW620 cells assessed as cell growth at 100 nM after 48 hrs by sulforhodamine B assay; settings: SW-620, 48 h, read-out: Activity
MDA-MB-435 = test: Cytotoxicity against human MDA-MB-435 cells assessed as cell growth at 100 nM after 48 hrs by sulforhodamine B assay; settings: MDA-MB-435, 48 h, read-out: Activity
MDA-MB-231 = test: Cytotoxicity against human MDA-MB-231 cells assessed as cell growth at 10 uM after 48 hrs by sulforhodamine B assay; settings: MDA-MB-231, 48 h, read-out: Activity
NCI-H23 [6] = test: Cytotoxicity against human NCI-H23 cells assessed as cell growth at 10 uM after 48 hrs by sulforhodamine B assay; settings: NCI-H23, 48 h, read-out: Activity
PC-3 = test: Cytotoxicity against human PC3 cells assessed as cell growth at 0.001 uM after 48 hrs by sulforhodamine B assay; settings: PC-3, 48 h, read-out: Activity
SK-MEL-2 = test: Cytotoxicity against human SK-MEL-2 cells assessed as cell growth at 0.01 uM after 48 hrs by sulforhodamine B assay; settings: SK-MEL-2, 48 h, read-out: Activity
IGROV-1 = test: Cytotoxicity against human IGROV1 cells assessed as cell growth at 100 nM after 48 hrs by sulforhodamine B assay; settings: IGROV-1, 48 h, read-out: Activity
OVCAR-3 [7] = test: Cytotoxicity against human OVCAR-3 cells assessed as cell growth at 0.01 uM after 48 hrs by sulforhodamine B assay; settings: OVCAR-3, 48 h, read-out: Activity
SN12C = test: Cytotoxicity against human SN12C cells assessed as cell growth at 10 uM after 48 hrs by sulforhodamine B assay; settings: read-out: Activity

Compound	growth at 0.001 µM (NCI-H460) [%]	growth at 0.1 µM (OVCAR-3 [1]) [%]	growth at 0.01 µM (BT-549) [%]	growth at 10 µM (HT-29 [2]) [%]	growth at 10 µM (OVCAR-5) [%]	growth at 0.001 µM (SF-539) [%]	growth at 0.001 µM (786-0) [%]	growth at 1 µM (SK-OV-3) [%]	growth at 0.001 µM (CCRF-CEM) [%]	GI50 (OVCAR-8) [µM]	TGI (OVCAR-8) [µM]	CC50 (OVCAR-8) [µM]	growth at 1 µM [3] [%]	GI50 (DU-145) [µM]	TGI (DU-145) [µM]	growth at 0.01 µM (SK-MEL-28) [%]	growth at 0.01 µM (NCI-H23 [4]) [%]	growth at 0.01 µM (M14) [%]	growth at 0.1 µM (MDA-MB-468) [%]	growth at 0.001 µM (HT-29 [5]) [%]	other results
COc1cc(C)cc(-c2nn(CC#N)cc2-c2ccc(-c3cccc(C(C)=O)c3)nc2)c1	104	66	90	-11	91.3	94	97	-4	96	3.16	35.2	> 100	-43	1.98	4.95	93	91	93	9	95	LC50 (DU-145): > 100 µM; growth at 1 µM (U-251): 6%; growth at 0.1 µM (SW-620): 56%; growth at 0.1 µM (MDA-MB-435): 11%; growth at 10 µM (MDA-MB-231): 1%; growth at 10 µM (NCI-H23 [6]): -1%; growth at 0.001 µM (PC-3): 94%; growth at 0.01 µM (SK-MEL-2): 89%; growth at 0.1 µM (IGROV-1): 88%; growth at 0.01 µM (OVCAR-3 [7]): 104%; growth at 10 µM (SN12C): 18%
COc1cc(C)cc(-c2c(-c3ccnc(-c4ccc(C(C)=O)cc4)c3)cnn2CC#N)c1	104	92	86	6	95	92	102	19	96	2.86	> 100	> 100	-23	3.42	> 100	94	95	86	68	110	LC50 (DU-145): > 100 µM; growth at 1 µM (U-251): 4%; growth at 0.1 µM (SW-620): 71%; growth at 0.1 µM (MDA-MB-435): 63%; growth at 10 µM (MDA-MB-231): 26%; growth at 10 µM (NCI-H23 [6]): 18%; growth at 0.001 µM (PC-3): 101%; growth at 0.01 µM (SK-MEL-2): 90%; growth at 0.1 µM (IGROV-1): 83%; growth at 0.01 µM (OVCAR-3 [7]): 106%; growth at 10 µM (SN12C): 34%
COc1cc(C)cc(-c2c(-c3ccnc(-c4ccc(N(C)C)cc4)c3)cnn2CC#N)c1	93	-20	44	-48	77.7	104	95	36	95	0.236	> 100	> 100	18	0.113	0.334	20	67	-19	-50	94	growth at 1 µM (U-251): 6%; growth at 0.1 µM (SW-620): 12%; growth at 0.1 µM (MDA-MB-435): -43%; growth at 10 µM (MDA-MB-231): 25%; growth at 10 µM (NCI-H23 [6]): 17%; growth at 0.001 µM (PC-3): 101%; growth at 0.01 µM (SK-MEL-2): 66%; growth at 0.1 µM (IGROV-1): 2%; growth at 0.01 µM (OVCAR-3 [7]): 63%; growth at 10 µM (SN12C): 16%
Cc1cc(O)cc(-c2nn(CC#N)cc2-c2ccnc(-c3ccc(Oc4ccccc4)cc3)c2)c1	100	93	91	-89	96.8	88	98	63	96	2.08	5.54	21.9	-23	2.28	7.18	94	93	96	88	95	LC50 (DU-145): 26.1 µM; growth at 1 µM (U-251): -97%; growth at 0.1 µM (SW-620): 92%; growth at 0.1 µM (MDA-MB-435): 89%; growth at 10 µM (MDA-MB-231): -62%; growth at 10 µM (NCI-H23 [6]): -75%; growth at 0.001 µM (PC-3): 98%; growth at 0.01 µM (SK-MEL-2): 99%; growth at 0.1 µM (IGROV-1): 86%; growth at 0.01 µM (OVCAR-3 [7]): 103%; growth at 10 µM (SN12C): -87%

Source: ChEMBL document CHEMBL1165950, “Design and synthesis of new potent anticancer pyrazoles with high FLT3 kinase inhibitory selectivity” (Bioorg Med Chem, 2010)
